Test results from ChEMBL document CHEMBL3098070, “Rational design, synthesis and antitubercular evaluation of novel 2-(trifluoromethyl)phenothiazine-[1,2,3]triazole hybrids” (Bioorg Med Chem Lett, 2014).
Converted amounts (≈) assume the structure as drawn.

Assays:
[1] = system: Mycobacterium tuberculosis; assay: Antimycobacterial activity against Mycobacterium tuberculosis H37Rv ATCC 27294 assessed as parasite growth inhibition after 28 days by agar dilution method; type: functional; conditions: H37Rv ATCC 27294, 672 h
Outline: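 Agar dilution in Middlebrook 7H11 with OADC; two-fold dilutions 50.0 to 0.4 µg/mL. Inoculum from fresh 7H11 slants, adjusted to 1 mg/mL wet weight in 0.05% Tween 80 saline, diluted 10-2 to 107 cfu/mL; 5 µL spotted per tube. Incubated 37 °C, read at 28 days. MIC = lowest concentration giving complete growth inhibition; triplicates.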

[2] = Cytotoxicity against HEK293T cells at 50 ug/ml after 72 hrs by MTT assay; type: cell-based, HEK-293T; conditions: human, read-out: INH
Outline: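 HEK-293T human embryonic kidney cells exposed to compound at 50 µg/mL for 72 h; viability by cellular MTT conversion to formazan (non-radioactive cell proliferation kit); reported as percentage inhibition of cells.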

[3] = Selectivity index, ratio of cytotoxicity for HEK293T cells to MIC for Mycobacterium tuberculosis H37Rv; type: toxicity, cell-based, HEK-293T; conditions: human, read-out: Selectivity Index

| Compound | MIC [1] [µg/mL] | cytotoxicity at 72 h, 50 ug/ml [2] [%] | selectivity ratio [3] |
| --- | --- | --- | --- |
| CCCCCc1cn(CC(=O)N2c3ccccc3Sc3ccc(C(F)(F)F)cc32)nn1 | 12.5 (≈ 28 µM) | – | – |
| CCCCCc1ccc(-c2cn(CC(=O)N3c4ccccc4Sc4ccc(C(F)(F)F)cc43)nn2)cc1 | ≤ 25 | – | – |
| COc1cccc(-c2cn(CC(=O)N3c4ccccc4Sc4ccc(C(F)(F)F)cc43)nn2)c1 | 6.25 (≈ 13 µM) | 34.6 | > 10 |
| O=C(Cn1cc(C2(O)CCCC2)nn1)N1c2ccccc2Sc2ccc(C(F)(F)F)cc21 | 12.5 (≈ 27.1 µM) | – | – |
| O=C(Cn1cc(CCCO)nn1)N1c2ccccc2Sc2ccc(C(F)(F)F)cc21 | 12.5 (≈ 28.8 µM) | – | – |
| O=C(Cn1cc(-c2ccsc2)nn1)N1c2ccccc2Sc2ccc(C(F)(F)F)cc21 | 25 (≈ 54.5 µM) | – | – |
| O=C(Cn1cc(-c2ccc(-c3ccccc3)cc2)nn1)N1c2ccccc2Sc2ccc(C(F)(F)F)cc21 | 25 (≈ 47.3 µM) | – | – |
| CCCCc1cn(CC(=O)N2c3ccccc3Sc3ccc(C(F)(F)F)cc32)nn1 | 25 (≈ 57.8 µM) | – | – |
| Cc1ccc(-c2cn(CC(=O)N3c4ccccc4Sc4ccc(C(F)(F)F)cc43)nn2)cc1 | 25 (≈ 53.6 µM) | – | – |
| NNC(=O)c1ccncc1 [ISONIAZID] | 0.1 (≈ 0.729 µM) | – | – |
| O=C(Cn1cc(-c2ccccc2)nn1)N1c2ccccc2Sc2ccc(C(F)(F)F)cc21 | 12.5 (≈ 27.6 µM) | – | – |
| O=C(Cn1cc(CCc2ccccc2)nn1)N1c2ccccc2Sc2ccc(C(F)(F)F)cc21 | 25 (≈ 52 µM) | – | – |
| COc1ccc2cc(-c3cn(CC(=O)N4c5ccccc5Sc5ccc(C(F)(F)F)cc54)nn3)ccc2c1 | 25 (≈ 46.9 µM) | – | – |
| Cc1cccc(-c2cn(CC(=O)N3c4ccccc4Sc4ccc(C(F)(F)F)cc43)nn2)c1 | 25 (≈ 53.6 µM) | – | – |
| CC(C)(C)c1ccc(-c2cn(CC(=O)N3c4ccccc4Sc4ccc(C(F)(F)F)cc43)nn2)cc1 | 25 (≈ 49.2 µM) | – | – |
| CC[C@@H](CO)NCCN[C@@H](CC)CO [ETHAMBUTOL] | 3.13 (≈ 15.3 µM) | – | – |
| O=C(Cn1cc(-c2ccc([N+](=O)[O-])cc2)nn1)N1c2ccccc2Sc2ccc(C(F)(F)F)cc21 | 25 (≈ 50.3 µM) | – | – |
| COc1ccc(-c2cn(CC(=O)N3c4ccccc4Sc4ccc(C(F)(F)F)cc43)nn2)c(C)c1 | 12.5 (≈ 25.2 µM) | – | – |
| NC(=O)c1cnccn1 [PYRAZINAMIDE] | 50 (≈ 406 µM) | – | – |
| O=C(Cn1cc(-c2cc3ccccc3c3ccccc23)nn1)N1c2ccccc2Sc2ccc(C(F)(F)F)cc21 | 12.5 (≈ 22.6 µM) | – | – |
| CC(=O)c1ccc(C)cc1OCc1cn(CC(=O)N2c3ccccc3Sc3ccc(C(F)(F)F)cc32)nn1 | 25 (≈ 46.4 µM) | – | – |
| O=C(Cn1cc(-c2ccc(F)cc2F)nn1)N1c2ccccc2Sc2ccc(C(F)(F)F)cc21 | 6.25 (≈ 12.8 µM) | 30.6 | > 10 |
| O=C(Cn1cc(C2(O)CCCCC2)nn1)N1c2ccccc2Sc2ccc(C(F)(F)F)cc21 | 25 (≈ 52.7 µM) | – | – |
| O=C(Cn1cc(-c2ccc(Cl)c(Cl)c2)nn1)N1c2ccccc2Sc2ccc(C(F)(F)F)cc21 | ≤ 25 | – | – |
| CCCCCCc1cn(CC(=O)N2c3ccccc3Sc3ccc(C(F)(F)F)cc32)nn1 | 6.25 (≈ 13.6 µM) | 25.6 | > 10 |
